Assay results as given in ChEMBL document CHEMBL5036308, “Chiral Alkyl Groups at Position 3(1') of Pyropheophorbide-a Specify Uptake and Retention by Tumor Cells and Are Essential for Effective Photodynamic Therapy” (J Med Chem, 2021).
Active and inactive are the calls of the source. The calls are words filed in the database; no cut-off is given here.

How the values were obtained:
[1] = Lipophilicity, logP of the compound; format: physicochemical; settings: octanol/water
[2] = Drug uptake in human HN-143-T-EC cells assessed as drug retention in endoplasmic reticulum measured after 72 hrs by fluorescent microscopy; format: ADME, cell-based
[3] = Drug uptake in human HN-143-T-EC cells assessed as drug retention in mitochondria measured after 72 hrs chase period by fluorescent microscopy; format: ADME
[4] = Drug uptake in human HN-143 T-EC cells assessed as drug retention at 1600 nM incubated for 24 hrs in presence of 10% fetal bovine serum measured after 72 hrs chase period by fluorescent microscopy imaging based analysis; format: ADME, cell-based; settings: 1.6 µM
In short: (§1)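 Cells incubated 24 h in medium with 10% serum and 1600 nM PS, then chased in PS-free medium for up to 72 h with daily medium changes. Cellular PS was measured daily by fluorescence microscopy; net fluorescence intensity per full image frame was quantified in arbitrary units.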

[5] = Drug uptake in human HN-143 T-EC cells assessed as drug retention at 1600 nM incubated for 24 hrs in presence of 10% fetal bovine by fluorescent microscopy imaging based analysis; format: ADME, cell-based; settings: 1.6 µM; in short: as §1
TEC1-2 = assay: Binding affinity to human TEC1-2 cell plasma membrane assessed as drug retention at 1600 nM incubated for 24 hrs in presence of 10% fetal bovine serum measured after 48 hrs chase period by fluorescent microscopy; format: cell membranes
HNT1 = assay: Binding affinity to human HNT1 cell plasma membrane with CFSE-labeled HN-87 T-Fb assessed as drug retention at 1600 nM incubated for 24 hrs in presence of 10% fetal bovine serum measured after 24 hrs chase period by fluorescent microscopy; format: cell membranes
In short: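 HNT1 cells (p 72) co-cultured on collagen-1 with CFSE-stained HN-87 T-Fb fibroblasts (added to 24 h-old tumor cultures, grown 3–7 days to confluence). Treated 24 h with DMEM + 10% FBS and 1600 nM PS, chased 24 h in DMEM + 10% FBS, then fluorescence imaged under identical conditions.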

[6] = Solubility of the compound; format: physicochemical
[7] = Photoreactivation in human TEC21 cells assessed as STAT3cross-linking in presence of 10% fetal bovine serum under 665 nm light for 9 mins measured after 24 hrs by immune blot analysis; format: cell-based; settings: tec-21, 0.15 h
In short: (§2)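 TEC-21 cells (p 8) treated 24 h in RPMI + 10% FBS with PS, imaged, chased 48 h in RPMI + 10% FBS, then irradiated 9 min with 665 nm light (6 mW/cm²). Cells were extracted immediately and immunoblotted for STAT3 crosslinking, EGFR and phospho-p38 MAPK.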

[8] = Drug uptake in human HN-90 T-EC cells assessed as drug retention at 1600 nM incubated for 24 hrs in presence of 10% fetal bovine serum measured after 72 hrs chase period by fluorescent microscopy imaging based analysis; format: ADME, cell-based; settings: 1.6 µM; in short: as §1
FaDu-124 = assay: Binding affinity to human FaDu-124 cell membrane surface measured at 1600 nM incubated for 30 mins at 0 degC; format: tissue-based
In short: (§3)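 FaDu-124 cells, 30 min on ice in serum-free DMEM with 1600 nM PS, then cell-associated fluorescence imaged. For diffusion into cells, cultures were then held 30 min at 37°C in fresh serum-free medium and imaged again.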

[9] = Drug uptake in human HNT1 cells assessed as drug retention at 1600 nM incubated for 24 hrs in presence of 10% fetal bovine serum measured after 24 hrs chase period by fluorescent microscopy; format: ADME, cell-based; settings: hnt1, 24 h, 1.6 µM
[10] = Drug uptake in human TEC-21 cells assessed as drug retention at 1600 nM incubated for 24 hrs in presence of 10% fetal bovine serum measured after72 hrs chase period by fluorescent microscopy imaging based analysis; format: ADME, cell-based; settings: tec-21, 72 h, 1.6 µM; in short: as §1
[11] = Drug uptake in human HNT1 cells with CFSE-labeled HN-101 T-Fb assessed as drug retention at 1600 nM incubated for 24 hrs in presence of 10% fetal bovine serum measured after 24 hrs chase period by fluorescent microscopy; format: ADME, cell-based; settings: hnt1, 24 h, 1.6 µM
In short: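 Co-cultures of HNT1 cells (p 103) with CFSE-labeled HN-101 T-Fb on collagen-1 matrix; 24 h in DMEM + 10% FBS with 1600 nM PS, then 24 h chase in PS-free medium; cell-associated fluorescence imaged by microscopy.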

[12] = Drug uptake in human HNT1 cells assessed as drug retention at 1600 nM incubated for 24 hrs in presence of 10% fetal bovine serum measured after 48 hrs chase period by fluorescent microscopy; format: ADME, cell-based; settings: hnt1, 48 h, 1.6 µM
[13] = Drug uptake in human L237 cells assessed as drug retention at 1600 nM incubated for 24 hrs in presence of 10% fetal bovine serum measured after 48 hrs chase period by fluorescent microscopy; format: ADME, cell-based; settings: l237, 48 h, 1.6 µM
In short: (§4)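 Confluent cultures (e.g. HN-77 T-EC, p 13) incubated 24 h in RPMI + 10% FBS with 1600 nM PS, then 48 h chase in RPMI + 10% FBS. Fluorescence images recorded and net fluorescence intensity quantified.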

[14] = Drug uptake in human FaDu-124 cell membrane assessed as drug internalization at 1600 nM incubated for 30 mins at 37 degC; format: ADME, cell-based; settings: fadu-124, 0.5 h, 1.6 µM; in short: as §3
[15] = Drug uptake in human HN-T1 cells assessed as drug retention at 1600 nM incubated for 24 hrs in presence of 10% fetal bovine serum measured after 72 hrs chase period by fluorescent microscopy imaging based analysis; format: ADME, cell-based; settings: hnt1, 72 h, 1.6 µM; in short: as §1
[16] = Drug uptake in human HN-77 T-EC cells assessed as drug retention at 1600 nM incubated for 24 hrs in presence of 10% fetal bovine serum measured after 48 hrs chase period by fluorescent microscopy; format: ADME, cell-based; settings: 1.6 µM; in short: as §4
[17] = Drug uptake in human HN-142 T-EC cells assessed as drug retention at 1600 nM incubated for 24 hrs in presence of 10% fetal bovine serum measured after 48 hrs chase period by fluorescent microscopy; format: ADME, cell-based; settings: 1.6 µM; in short: as §4
[18] = Drug uptake in human FaDu-124 cells assessed as drug retention at 1600 nM incubated for 24 hrs in presence of 10% fetal bovine serum measured after 48 hrs chase period by fluorescent microscopy; format: ADME, cell-based; settings: fadu-124, 48 h, 1.6 µM
[19] = Drug uptake in human TEC-1 cells assessed as drug retention at 1600 nM incubated for 24 hrs in presence of 10% fetal bovine serum measured after 48 hrs chase period by fluorescent microscopy; format: ADME, cell-based; settings: tec-1, 48 h, 1.6 µM; in short: as §4
[20] = Drug uptake in human FaDu clone 49 cells assessed as drug retention at 1600 nM incubated for 24 hrs in presence of 10% fetal bovine serum measured after 72 hrs chase period by fluorescent microscopy imaging based analysis; format: ADME, cell-based; settings: fadu clone 49, 72 h, 1.6 µM; in short: as §1
[21] = Drug uptake in human HN-T1 cells assessed as drug internalization at 1600 nM incubated for 24 hrs in presence of 10% fetal bovine serum measured after 24 hrs chase period by fluorescent microscopy; format: ADME, cell-based; settings: hnt1, 24 h, 1.6 µM
[22] = Drug uptake in human HN-85 T-EC cells assessed as drug retention at 1600 nM incubated for 24 hrs in presence of 10% fetal bovine serum measured after 24 hrs chase period by fluorescent microscopy; format: ADME, cell-based; settings: 1.6 µM
[23] = Photoreactivation in human HN-85 T-EC cells at 100 to 400 nM in presence of 10% fetal bovine serum under 3 J/cm^2 light for 9 mins measured after 24 hrs by Western blotting analysis; settings: 0.15 h, 0.4 µM
[24] = Drug uptake in human HN-143 T-EC cells assessed as slow release by measuring drug retention at 1600 nM incubated for 24 hrs in presence of 10% fetal bovine serum measured after 48 hrs chase period by fluorescent microscopy imaging based analysis; format: ADME, cell-based; settings: 1.6 µM; in short: as §1
[25] = Photoreactivation in human TEC21 cells in presence of 10% fetal bovine serum under 665 nm light for 9 mins measured after 24 hrs by immune blot analysis; format: cell-based; settings: tec-21, 24 h; in short: as §2
HN-143 T-EC = assay: Binding affinity to human HN-143 T-EC cell membrane surface measured at 1600 nM incubated for 30 min; format: tissue-based

Compound: CCCCCCOC(CCC)c1c(C)c2cc3nc(c4c5[nH]c(cc6nc(cc1[nH]2)C(C)=C6CC)c(C)c5C(=O)C4)[C@@H](CCC(=O)O)C3C (some centres not stated)
- logP [1]: 6.01
- Drug uptake [2]: Active
- Drug uptake [3]: Active
- Drug uptake [4]: Active
- Drug uptake [5]: Active

Compound: CCCCC(C)OCc1c(C)c2cc3nc(c4c5[nH]c(cc6nc(cc1[nH]2)C(C)=C6CC)c(C)c5C(=O)C4)[C@@H](CCC(=O)OC)C3C (some centres not stated)
- Activity (TEC1-2): inactive
- Activity (HNT1): inactive

Compound: CCCCCCCCc1c(C)c2cc3nc(c4c5[nH]c(cc6nc(cc1[nH]2)C(C)=C6CC)c(C)c5C(=O)C4)[C@@H](CCC(=O)O)C3C (some centres not stated)
- Drug uptake [4]: Active
- Drug uptake [5]: Not Active
- solubility [6]: Soluble

Compound: CCCCCCOC(C)c1c(C)c2cc3nc(c4c5[nH]c(cc6nc(cc1[nH]2)C(C)=C6CC)c(C)c5C(=O)C4)[C@@H](CCC(=O)O)C3C (some centres not stated)
- logP [1]: 6.01
- Activity [7]: 0.4%
- Drug uptake [3]: Active
- Drug uptake [8]: Active
- Drug uptake [4]: Active
- Activity (FaDu-124): Active
- Drug uptake [9]: Not Active
- Drug uptake [10]: Active
- Drug uptake [11]: Active
- Drug uptake [12]: Not Active
- Drug uptake [13]: Not Active
- Drug uptake [14]: Active
- Drug uptake [15]: Active
- Drug uptake [5]: Active
- Drug uptake [16]: Not Active
- Drug uptake [17]: Not Active
- Drug uptake [18]: Not Active
- Drug uptake [19]: Not Active
- Drug uptake [20]: Active

Compound: CCCCCCSC(C)c1c(C)c2cc3nc(c4c5[nH]c(cc6nc(cc1[nH]2)C(C)=C6CC)c(C)c5C(=O)C4)[C@@H](CCC(=O)O)C3C (some centres not stated)
- Drug uptake [4]: Active
- Activity (FaDu-124): Active
- Drug uptake [14]: Active
- Drug uptake [5]: Active

Compound: CCCCc1c(C)c2cc3nc(c4c5[nH]c(cc6nc(cc1[nH]2)C(C)=C6CC)c(C)c5C(=O)C4)[C@@H](CCC(=O)OC)C3C (some centres not stated)
- Drug uptake [21]: Active

Compound: CCCCCCOC(CCC)c1c(C)c2cc3nc(c4c5[nH]c(cc6nc(cc1[nH]2)C(C)=C6CC)c(C)c5C(=O)C4)[C@@H](CCC(=O)OC)C3C (some centres not stated)
- Drug uptake [2]: Active
- Drug uptake [3]: Active
- Drug uptake [4]: Active

Compound: CCCCCCSC(C)c1c(C)c2cc3nc(c4c5[nH]c(cc6nc(cc1[nH]2)C(C)=C6CC)c(C)c5C(=O)C4)[C@@H](CCC(=O)OC)C3C (some centres not stated)
- Drug uptake [4]: Active
- Activity (FaDu-124): Active
- Drug uptake [14]: Active

Compound: CCCCC(C)OC(C)c1c(C)c2cc3nc(c4c5[nH]c(cc6nc(cc1[nH]2)C(C)=C6CC)c(C)c5C(=O)C4)[C@@H](CCC(=O)OC)C3C (some centres not stated)
- Drug uptake [22]: Not Active
- Drug uptake [2]: Active
- Drug uptake [3]: Active
- Drug uptake [4]: Active
- Drug metabolism [23]: Metabolite_Detected
- Drug uptake [24]: Active

Compound: CCCCCCOC(C)c1c(C)c2cc3nc(c4c5[nH]c(cc6nc(cc1[nH]2)C(C)=C6CC)c(C)c5C(=O)C4)[C@@H](CCC(=O)OC)C3C (some centres not stated)
- Drug uptake [2]: Active
- Drug uptake [3]: Active
- Drug uptake [4]: Active
- Activity (FaDu-124): Active
- Drug uptake [14]: Active

Compound: CCCCC(C)OCc1c(C)c2cc3nc(c4c5[nH]c(cc6nc(cc1[nH]2)C(C)=C6CC)c(C)c5C(=O)C4)[C@@H](CCC(=O)O)C3C (some centres not stated)
- Drug metabolism [25]: Metabolite_Detected
- Activity [7]: 0.2%
- Activity (HN-143 T-EC): Active
- Drug uptake [4]: Active
- Drug uptake [9]: Active
- Drug uptake [5]: Active

Compound: CCCCC(C)OC(C)c1c(C)c2cc3nc(c4c5[nH]c(cc6nc(cc1[nH]2)C(C)=C6CC)c(C)c5C(=O)C4)[C@@H](CCC(=O)O)C3C (some centres not stated)
- Drug uptake [22]: Not Active
- Drug uptake [2]: Active
- Drug uptake [3]: Active
- Activity (HN-143 T-EC): Active
- Drug uptake [4]: Active
- Drug uptake [9]: Active
- Drug uptake [5]: Active

Compound: C=Cc1c(C)c2cc3nc(c4c5[nH]c(cc6nc(cc1[nH]2)C(C)=C6CC)c(C)c5C(=O)C4)[C@@H](CCC(=O)O)C3C (some centres not stated)
- Activity (FaDu-124): inactive

Compound: CCCCc1c(C)c2cc3nc(c4c5[nH]c(cc6nc(cc1[nH]2)C(C)=C6CC)c(C)c5C(=O)C4)[C@@H](CCC(=O)O)C3C (some centres not stated)
- Drug uptake [21]: Active

Compound: CCCCOC(CCC)c1c(C)c2cc3nc(c4c5[nH]c(cc6nc(cc1[nH]2)C(C)=C6CC)c(C)c5C(=O)C4)[C@@H](CCC(=O)OC)C3C (some centres not stated)
- Drug uptake [2]: Active
- Drug uptake [3]: Active
- Drug uptake [4]: Active

Compound: CCCCCCOCc1c(C)c2cc3nc(c4c5[nH]c(cc6nc(cc1[nH]2)C(C)=C6CC)c(C)c5C(=O)C4)[C@@H](CCC(=O)OC)C3C (some centres not stated)
- Activity (TEC1-2): inactive
- Activity (HNT1): inactive

Compound: CCCCCCOCc1c(C)c2cc3nc(c4c5[nH]c(cc6nc(cc1[nH]2)C(C)=C6CC)c(C)c5C(=O)C4)[C@@H](CCC(=O)O)C3C (some centres not stated)
- Activity (HN-143 T-EC): Active
